Each compound was assayed against T1, Falcipain 2 (Plasmodium falciparum, UniProt Q9N6S8) (assay: Inhibition of falcipain activity).
T1 sequence (Q9N6S8 whole entry): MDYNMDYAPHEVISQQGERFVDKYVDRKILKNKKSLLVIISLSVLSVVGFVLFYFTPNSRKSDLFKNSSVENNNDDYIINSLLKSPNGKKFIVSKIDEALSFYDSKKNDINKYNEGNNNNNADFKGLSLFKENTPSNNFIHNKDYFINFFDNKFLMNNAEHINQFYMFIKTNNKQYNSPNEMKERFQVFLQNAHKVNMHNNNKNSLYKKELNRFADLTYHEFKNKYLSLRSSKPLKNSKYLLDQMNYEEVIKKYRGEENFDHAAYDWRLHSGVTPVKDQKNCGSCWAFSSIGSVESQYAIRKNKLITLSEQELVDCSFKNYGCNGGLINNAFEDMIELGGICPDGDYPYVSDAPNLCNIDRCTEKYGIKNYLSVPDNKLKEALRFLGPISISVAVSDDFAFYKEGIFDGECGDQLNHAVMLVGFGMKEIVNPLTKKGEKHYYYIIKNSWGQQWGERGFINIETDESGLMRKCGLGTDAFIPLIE
In short: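 Soluble parasite extract containing falcipain (30 nM) preincubated 30 min at room temperature with compound (100× DMSO stocks) and 10 mM DTT in 0.1 M sodium acetate, pH 5.5. Z-Phe-Arg-AMC then added to 50 μM final. Fluorescence (ex 380, em 460 nm) followed continuously for 30 min. Rates compared with DMSO controls. Multiple concentrations tested in duplicate or triplicate; IC50 extrapolated from % control activity curves.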

| Structure (SMILES) | IC50 |
| --- | --- |
| COc1cccc(C2CC(=O)C3Sc4cc(F)ccc4N=C3C2)c1OC (centres undefined) [2-(2,3-Dimethoxy-phenyl)-7-fluoro-2,3-dihydro-1H,10H-phenothiazin-4-one] | 20 µM |
| O=C1CC(c2ccc(Cl)cc2Cl)CC2=Nc3ccc(F)cc3SC12 (centres undefined) [2-(2,4-Dichloro-phenyl)-7-fluoro-2,3-dihydro-1H,10H-phenothiazin-4-one] | 10 µM |
| COc1ccc(C2CC(=O)C3Sc4cc(F)ccc4N=C3C2)cc1OC (centres undefined) [2-(3,4-Dimethoxy-phenyl)-7-fluoro-2,3-dihydro-1H,10H-phenothiazin-4-one] | 20 µM |
| COc1ccc(C2CC(=O)C3C(=Nc4ccc(F)cc4S3(=O)=O)C2)cc1OC (centres undefined) [2-(3,4-Dimethoxy-phenyl)-7-fluoro-5,5-dioxo-2,3,5,10-tetrahydro-1H-5lambda*6*-phenothiazin-4-one] | 5 µM |
| O=C1CC(c2ccc(Cl)cc2)CC2=Nc3ccc(F)cc3SC12 (centres undefined) [2-(4-Chloro-phenyl)-7-fluoro-2,3-dihydro-1H,10H-phenothiazin-4-one] | 5 µM |
| O=C1CC(c2ccc(Cl)cc2)CC2=Nc3ccc(F)cc3S(=O)(=O)C12 (centres undefined) [2-(4-Chloro-phenyl)-7-fluoro-5,5-dioxo-2,3,5,10-tetrahydro-1H-5lambda*6*-phenothiazin-4-one] | 5 µM |
| CC1(C)CC(=O)C2Sc3cc(Cl)ccc3N=C2C1 (centres undefined) [7-Chloro-2,2-dimethyl-2,3-dihydro-1H,10H-phenothiazin-4-one] | 30 µM |
| CC1(C)CC(=O)C2C(=Nc3ccc(Cl)cc3S2(=O)=O)C1 (centres undefined) [7-Chloro-2,2-dimethyl-5,5-dioxo-2,3,5,10-tetrahydro-1H-5lambda*6*-phenothiazin-4-one] | 5 µM |
| COc1cccc(C2CC(=O)C3Sc4cc(Cl)ccc4N=C3C2)c1OC (centres undefined) [7-Chloro-2-(2,3-dimethoxy-phenyl)-2,3-dihydro-1H,10H-phenothiazin-4-one] | 10 µM |
| COc1cccc(C2CC(=O)C3C(=Nc4ccc(Cl)cc4S3(=O)=O)C2)c1OC (centres undefined) [7-Chloro-2-(2,3-dimethoxy-phenyl)-5,5-dioxo-2,3,5,10-tetrahydro-1H-5lambda*6*-phenothiazin-4-one] | 4 µM |
| O=C1CC(c2ccc(Cl)cc2Cl)CC2=Nc3ccc(Cl)cc3SC12 (centres undefined) [7-Chloro-2-(2,4-dichloro-phenyl)-2,3-dihydro-1H,10H-phenothiazin-4-one] | 10 µM |
| O=C1CC(c2ccc(Cl)cc2Cl)CC2=Nc3ccc(Cl)cc3S(=O)(=O)C12 (centres undefined) [7-Chloro-2-(2,4-dichloro-phenyl)-5,5-dioxo-2,3,5,10-tetrahydro-1H-5lambda*6*-phenothiazin-4-one] | 30 µM |
| COc1ccc(C2CC(=O)C3Sc4cc(Cl)ccc4N=C3C2)cc1OC (centres undefined) [7-Chloro-2-(3,4-dimethoxy-phenyl)-2,3-dihydro-1H,10H-phenothiazin-4-one] | 30 µM |
| COc1cccc(C2CC(=O)C3Sc4cc(Cl)ccc4N=C3C2)c1 (centres undefined) [7-Chloro-2-(3-methoxy-phenyl)-2,3-dihydro-1H,10H-phenothiazin-4-one] | 20 µM |
| O=C1CC(c2ccc(Cl)cc2)CC2=Nc3ccc(Cl)cc3SC12 (centres undefined) [7-Chloro-2-(4-chloro-phenyl)-2,3-dihydro-1H,10H-phenothiazin-4-one] | 4 µM |
| O=C1CC(c2ccc(Cl)cc2)CC2=Nc3ccc(Cl)cc3S(=O)(=O)C12 (centres undefined) [7-Chloro-2-(4-chloro-phenyl)-5,5-dioxo-2,3,5,10-tetrahydro-1H-5lambda*6*-phenothiazin-4-one] | 4 µM |
| COc1ccc(C2CC(=O)C3Sc4cc(Cl)ccc4N=C3C2)cc1 (centres undefined) [7-Chloro-2-(4-methoxy-phenyl)-2,3-dihydro-1H,10H-phenothiazin-4-one] | 10 µM |
| COc1ccc(C2CC(=O)C3C(=Nc4ccc(Cl)cc4S3(=O)=O)C2)cc1 (centres undefined) [7-Chloro-2-(4-methoxy-phenyl)-5,5-dioxo-2,3,5,10-tetrahydro-1H-5lambda*6*-phenothiazin-4-one] | 30 µM |
| O=C1CC(c2ccccc2)CC2=Nc3ccc(Cl)cc3SC12 (centres undefined) [7-Chloro-2-phenyl-2,3-dihydro-1H,10H-phenothiazin-4-one] | 10 µM |
| O=C1CC(c2ccccc2)CC2=Nc3ccc(Cl)cc3S(=O)(=O)C12 (centres undefined) [7-Chloro-5,5-dioxo-2-phenyl-2,3,5,10-tetrahydro-1H-5lambda*6*-phenothiazin-4-one] | 4 µM |
| CC1(C)CC(=O)C2C(=Nc3ccc(F)cc3S2(=O)=O)C1 (centres undefined) [7-Fluoro-2,2-dimethyl-5,5-dioxo-2,3,5,10-tetrahydro-1H-5lambda*6*-phenothiazin-4-one] | 5 µM |
| COc1cccc(C2CC(=O)C3Sc4cc(F)ccc4N=C3C2)c1 (centres undefined) [7-Fluoro-2-(3-methoxy-phenyl)-2,3-dihydro-1H,10H-phenothiazin-4-one] | 20 µM |
| COc1cccc(C2CC(=O)C3C(=Nc4ccc(F)cc4S3(=O)=O)C2)c1 (centres undefined) [7-Fluoro-2-(3-methoxy-phenyl)-5,5-dioxo-2,3,5,10-tetrahydro-1H-5lambda*6*-phenothiazin-4-one] | 5 µM |
| O=C1CC(c2ccccc2)CC2=Nc3ccc(F)cc3SC12 (centres undefined) [7-Fluoro-2-phenyl-2,3-dihydro-1H,10H-phenothiazin-4-one] | 20 µM |

From BindingDB's records for doi:10.1021/jm970266p (Universidad Central De Venezuela, 1997)
